Measurements taken from ChEMBL document CHEMBL1275536, “Efficacy of single-dose liposomal amphotericin B or micafungin prophylaxis in a neutropenic murine model of invasive pulmonary aspergillosis” (2008).
Calls of active or inactive are those of the source. No cut-off for these calls is given here. Starred links: 1 amine or outer side, 2 acyl side, 3 side chain; linkers in the order of their positions; H or OH if unused. Positions of bridges follow the written chain, without caps; N, C: chain ends. Non-standard residues stand in square brackets, D forms with d. Residues, ends and D or L forms follow the SMILES beside them. *: point of attachment. hTyr(3S-OH,4S-OH,3'-OSO3H) = N[C@H](C(=O)O)[C@H](O)[C@@H](O)c1ccc(O)c(OS(=O)(=O)O)c1; Orn(4R-OH,5R-OH) = O=C([C@H](C[C@@H](O)[C@@H](O)N[*:3])N[*:1])[*:2]; Pro(3S-OH,4S-Me) = C[C@H]1CN[C@H](C(=O)O)[C@H]1O; X1 = CCCCCOc1ccc(-c2cc(-c3ccc(C(=O)*)cc3)no2)cc1; Gln(3R-OH) = NC(=O)C[C@@H](O)[C@H](N)C(=O)O; Hyp = O=C(O)[C@@H]1C[C@@H](O)CN1

Assays:
[1] = test system: Aspergillus fumigatus; assay: Antifungal activity against Aspergillus fumigatus 293 by broth-microdilution; type: functional; settings: read-out: MEC
In short: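 Broth microdilution following CLSI (NCCLS) approved standard M38-A. Amphotericin B read as MIC; micafungin read as minimum effective concentration.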

[2] = test system: Aspergillus fumigatus; assay: Antifungal activity against Aspergillus fumigatus 293 infected in neutropenic BALB/c mouse lung assessed as swollen dysmorphic hyphal clusters at 20 mg/kg, ip administered as single dose 24 hrs before infection by light microscopy; type: functional, organism-based; parameters: dose 20 mg/kg
In short: (§1)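 Repeat experiments in the neutropenic intranasal-challenge model, five mice per dose, single i.p. dose 24 h pre-infection. Day +7 lungs fixed in 10% formaldehyde and stained with Grocott methenamine silver. Hyphal morphology and density assessed by light microscopy at ×100 and ×400.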

[3] = test system: Aspergillus fumigatus; assay: Antifungal activity against Aspergillus fumigatus 293 infected in neutropenic BALB/c mouse assessed as mouse survival at 20 mg/kg, ip administered as single dose 24 hrs before infection measured after 7 days relative to untreated control; type: functional; settings: route intraperitoneal
In short: (§2)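 Female BALB/c mice, 8 weeks old, 18-22 g. Neutropenia by cyclophosphamide 150 mg/kg i.p. on days −4, −1 and +3, plus cortisone acetate 250 mg/kg i.p. on day −1. Under isoflurane, 2.5 × 10^6 conidia given intranasally. Drug diluted in D5W, given once i.p. 24 h pre-infection; D5W controls; n = 20/group. Morbidity monitored 7 days; log-rank test.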

[4] = test system: Aspergillus fumigatus; assay: Antifungal activity against Aspergillus fumigatus 293 infected in neutropenic BALB/c mouse lung assessed as log reduction in fungal burden at 10 mg/kg, ip administered as single dose 24 hrs before infection; type: functional; settings: route intraperitoneal
In short: (§3)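 Same neutropenic BALB/c intranasal-challenge model; single i.p. dose in D5W given 24 h pre-infection; D5W controls. Lungs from 10-20 mice/group taken at day +7, or earlier at moribund euthanasia. A. fumigatus DNA quantified by real-time PCR as conidial equivalents; reduction expressed as log10 of median versus control.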

[5] = test system: Aspergillus fumigatus; assay: Antifungal activity against Aspergillus fumigatus 293 infected in neutropenic BALB/c mouse assessed as mouse survival at 5 mg/kg, ip administered as single dose 24 hrs prior to infection measured after 7 days relative to untreated control; type: functional; settings: route intraperitoneal; in short: as §2
[6] = test system: Aspergillus fumigatus; assay: Antifungal activity against Aspergillus fumigatus 293 infected in neutropenic BALB/c mouse lung assessed as swollen dysmorphic hyphal clusters at 10 mg/kg, ip administered as single dose 24 hrs before infection by light microscopy; type: functional, organism-based; parameters: dose 10 mg/kg; in short: as §1
[7] = test system: Aspergillus fumigatus; assay: Antifungal activity against Aspergillus fumigatus 293 by Etest; type: functional
In short: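 Susceptibility of A. fumigatus 293 by Etest. Amphotericin B read as MIC; micafungin read as minimum effective concentration.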

[8] = test system: Aspergillus fumigatus; assay: Antifungal activity against Aspergillus fumigatus 293 infected in neutropenic BALB/c mouse lung assessed as log reduction in fungal burden at 5 mg/kg, ip administered as single dose 24 hrs before infection; type: functional; settings: route intraperitoneal; in short: as §3
[9] = test system: Aspergillus fumigatus; assay: Antifungal activity against Aspergillus fumigatus 293 infected in neutropenic BALB/c mouse lung assessed as log reduction in fungal burden at 20 mg/kg, ip administered as single dose 24 hrs before infection; type: functional; settings: route intraperitoneal; in short: as §3

Row | SMILES | minimal effective concentration [1] [µg/mL] | Activity [2] | Activity [3] [%] | FC [4] | Activity [5] [%] | Activity [6] | MEC [7] [µg/mL] | FC [8] | FC [9]
1 | C[C@@H]1[C@H](O)[C@@H](C)/C=C/C=C/C=C/C=C/C=C/C=C/C=C/[C@H](O[C@@H]2O[C@H](C)[C@@H](O)[C@H](N)[C@@H]2O)C[C@@H]2O[C@](O)(C[C@@H](O)C[C@@H](O)[C@H](O)CC[C@@H](O)C[C@@H](O)CC(=O)O[C@H]1C)C[C@H](O)[C@H]2C(=O)O [AMPHOTERICIN B] | 0.25 | – | – | – | – | – | – | – | –
2 | CCCCCOc1ccc(-c2cc(-c3ccc(C(=O)N[C@H]4C[C@@H](O)[C@@H](O)NC(=O)[C@@H]5[C@@H](O)[C@@H](C)CN5C(=O)[C@H]([C@H](O)CC(N)=O)NC(=O)[C@H]([C@H](O)[C@@H](O)c5ccc(O)c(OS(=O)(=O)O)c5)NC(=O)[C@@H]5C[C@@H](O)CN5C(=O)[C@H]([C@@H](C)O)NC4=O)cc3)no2)cc1 [MICAFUNGIN] (X1-[Orn(4R-OH,5R-OH)]T[Hyp][hTyr(3S-OH,4S-OH,3'-OSO3H)][Gln(3R-OH)][Pro(3S-OH,4S-Me)]; lactam 1-C) | 0.25 | Active | 55 | 1.3 | 55 | Active | 0.25 | 1.3 | 0.7
